Assays:
[1] = biological target: Human immunodeficiency virus type 1 reverse transcriptase (Human immunodeficiency virus 1, UniProt Q72547); experiment: Inhibition of HIV-1 recombinant reverse transcriptase after 1 hr by streptavidinalkaline phosphatase reporter system
Summary of the method: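 Highly purified recombinant HIV-1 RT with a poly(rA)/oligo(dT)15 homopolymer template. SA-ALP was added, then PNPP (1 mg/mL, pH 9.5) for 30 min at 37 °C, stopped with NaOH. IC50 is the mean of three experiments.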

[2] = Cytotoxicity against human TZM-bl cells after 3 days by XTT assay; format: cell-based
[3] = tested on: Human immunodeficiency virus 1; experiment: Antiviral activity against wild-type HIV-1 SF33 infected in human TZM-bl cells after 7 days by ELISA; format: functional, organism-based; conditions: Human immunodeficiency virus 1, SF33, TZM-bl, 168 h
Summary of the method: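 TZM-bl cells (4 × 10⁴/well) were infected with 200 TCID₅₀ of HIV-1 SF33 for 2 h at 37 °C. Serially diluted compounds were then added and incubation continued 7 days at 37 °C. p24 was measured by ELISA.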

[4] = Selectivity index, ratio of CC50 for human TZM-bl cells to EC50 for wild-type HIV-1 SF33; format: toxicity, cell-based; conditions: read-out: Ratio CC50/EC50
Summary of the method: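 SI is calculated as CC50 in TZM-bl cells divided by EC50 against HIV-1 SF33 infection.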

| Compound | IC50 [1] [µM] | EC50 [3] [µM] | CC50 at 72 h [2] [µM] | selectivity ratio [4] |
| --- | --- | --- | --- | --- |
| Cc1ccc(Sc2cc(CCc3ccccc3)[nH]c(=O)c2Br)cc1 | 16.9 | – | – | – |
| Cc1ccc(Sc2cc(CCc3ccccc3)[nH]c(=O)c2I)cc1 | 12 | – | – | – |
| O=c1[nH]c(CCc2ccccc2)cc(Sc2ccccc2)c1I | 20.3 | – | – | – |
| CN(C)c1c(Sc2ccccc2)cc(CCc2ccccc2)[nH]c1=O | 15.2 | – | – | – |
| CC(C)c1c(Sc2ccccc2)cc(CCc2ccccc2)[nH]c1=O | 0.093 | 0.136 | 136 | 998 |
| CC1CCCCC1Nc1cc(CCc2ccccc2)[nH]c(=O)c1I (stereo unspecified) | 0.42 | 2.71 | 50.2 | 18.5 |
| O=c1[nH]c(CCc2ccccc2)cc(Nc2ccccc2)c1Br | 11.3 | – | – | – |
| O=c1[nH]c(CCc2ccccc2)cc(Sc2ccccc2)c1Br | 57.1 | – | – | – |
| O=c1[nH]c(CCc2ccccc2)cc(Nc2ccccc2)c1I | 8.14 | – | – | – |
| CC(C)c1c(Oc2ccccc2)cc(CCc2ccccc2)[nH]c1=O | 0.089 | 0.0563 | 195 | 3470 |
| O=c1[nH]c(CCc2ccccc2)cc(Oc2ccccc2)c1I | 0.29 | 0.15 | 181 | 1200 |

Now from value to compound, other results behind:

| IC50 [1] [µM] | EC50 [3] [µM] | Compound | CC50 at 72 h [2] [µM] | selectivity ratio [4] |
| --- | --- | --- | --- | --- |
| 43.3 | – | O=c1[nH]c(CCc2ccccc2)cc(NC2CCCC2)c1Br | – | – |
| 0.68 | 13.7 | CC1CCCCC1Nc1cc(CCc2ccccc2)[nH]c(=O)c1Br (stereo unspecified) | 131 | 9.6 |
| 24 | – | O=c1[nH]c(CCc2ccccc2)cc(NC2CCCC2)c1I | – | – |
| 40.3 | – | O=c1[nH]c(CCc2ccccc2)cc(NC2CCCCC2)c1Br | – | – |
| 15.2 | – | O=c1[nH]c(CCc2ccccc2)cc(NC2CCCCC2)c1I | – | – |

Source: ChEMBL document CHEMBL3352518, “Synthesis and biological evaluation of pyridinone analogues as novel potent HIV-1 NNRTIs” (Bioorg Med Chem, 2015)
